MPTP block: permeability transition pore inhibition; inhibition, % at 10 µM; isolated mouse mitochondria, Ca2+ swelling absorbance, 30 min; AID 602449; hit rate 1.4% among 360,000;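 active = inhibition of 50% or more, scaled per plate between neutral and stimulator controls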
ADAM17 inh: inhibitors of human ADAM17; P78536; recombinant ADAM17, EDANS/DABCYL FRET peptide cleavage; inhibition, % at 6.95 µM; hit rate 0.83% among 370,000; AID 720648;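 active = inhibition above the mean of compounds lying between control limits plus 3 SD, set per campaign, cut at about 8.5% in these data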
ADAM10 inh: inhibitors of human ADAM10. O14672. recombinant ADAM10, EDANS/DABCYL FRET peptide cleavage, 3 h. inhibition, % at 7 µM. hit rate 0.62% among 370,000. AID 720582;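 active = inhibition above a per-campaign cutoff equal to the mean of compounds falling between control-based bounds plus 3 SD, cut at about 20% in these data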
Target sequence (O14672 214-748 limits assumed): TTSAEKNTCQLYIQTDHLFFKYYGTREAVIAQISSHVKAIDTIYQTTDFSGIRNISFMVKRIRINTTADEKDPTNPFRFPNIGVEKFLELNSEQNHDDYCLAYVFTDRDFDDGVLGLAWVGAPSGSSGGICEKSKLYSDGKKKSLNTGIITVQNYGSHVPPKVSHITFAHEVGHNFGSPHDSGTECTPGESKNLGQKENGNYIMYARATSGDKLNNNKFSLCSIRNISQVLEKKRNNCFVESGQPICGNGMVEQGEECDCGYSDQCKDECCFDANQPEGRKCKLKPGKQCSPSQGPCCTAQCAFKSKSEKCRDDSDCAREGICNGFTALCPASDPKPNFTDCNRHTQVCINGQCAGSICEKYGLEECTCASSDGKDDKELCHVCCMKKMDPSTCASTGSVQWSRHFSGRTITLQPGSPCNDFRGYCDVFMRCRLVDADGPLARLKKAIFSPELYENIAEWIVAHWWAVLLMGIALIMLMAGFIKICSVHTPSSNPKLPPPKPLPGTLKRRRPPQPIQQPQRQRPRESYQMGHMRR
Lipid droplet: modulators of hepatic lipid droplet formation; AID 1656; hit rate 0.4% among 240,000; AML12 mouse hepatocytes, oleate lipid droplets, BODIPY imaging; inhibition, % at 6.5 µM;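 active = lipid droplet intensity inhibited by at least 50%, with more than 500 cells counted; inconclusive = wells with under 300 cells, treated as cytotoxic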
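Assay system: AML12 hepatocytes (mouse); Probe or stimulus: oleic acid at 100 µM to induce lipid droplet formation; Dosing: compound at 6.5 µM only; Schedule: compound with oleate, overnight; Detection: fluorescence imaging, 20x objective, two fields per well; Measure: % inhibition of lipid droplet signal.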
V-ATPase pHluor: regulators of yeast V-ATPase proton transport; S. cerevisiae, pHLuorin cytosolic pH fluorescence; response, % at 10 µM; hit rate 0.37% among 350,000; in the data active = response mostly above about 7.3%, no sharp cut-off; inactive = mostly below about 5.4%; also: actives read high
aDG glyco act: alpha-DG glycosylation activation; hit rate 0.22% among 360,000; activation, % at 10 µM; Pro5-aDG cells, alpha-DG glycosylation AlphaScreen (IIH6); 0% Pro5, 100% B10-LARGE cell signal;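 active = activation of at least 8% versus controls, or a plate z-score of at least 8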;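 also: Pro5 are CHO cells carrying HIG-tagged alpha-DG that lacks glycosylation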
MPTP counter: membrane potential counter-screen of mitochondrial pore inhibitors; shares compounds with MPTP block; isolated mitochondria, Rhodamine 123 fluorescence; inhibition, % at 10 µM; hit rate 78% among 5,000; in the data active = inhibition above about 22%
MPTP abs DR: MPTP inhibition, dose response swelling confirmation; shares compounds with MPTP block; isolated mitochondria swelling, absorbance; IC50, µM; hit rate 58% among 780; AID 651561; in the data active = IC50 below about 20 µM
MPTP cs DR: counter-screen for mitochondrial permeability transition pore inhibitors, dose response. shares compounds with MPTP block. isolated mitochondria counterscreen, fluorescence read-out. IC50, µM. hit rate 49% among 780. AID 651564; in the data active = IC50 below about 80 µM
Numbers stand for hits; - = inactive; ? = inconclusive; . = not tested or not shown. Hits are enriched below; roughly 3.1% of the tested compounds scored in any of these assays.

SMILES	MPTP block	ADAM17 inh	ADAM10 inh	Lipid droplet	V-ATPase pHluor	aDG glyco act	MPTP counter	others
C=C1C(=O)[C@]23C[C@H]1CC[C@H]2[C@]1(C)CCC[C@@](C)(C(=O)OC)[C@H]1C[C@@H]3O	.	-	-	.	.	.	.
O=C(NC1CCN(S(=O)(=O)c2ccc(F)cc2)CC1)c1ccc(F)cc1	-	-	-	-	-	-	.
CC(=O)NC(NC(=S)Nc1ccc(N=Nc2ccccc2C)cc1C)C(Cl)(Cl)Cl (stereo unspecified)	88	-	-	.	-	-	63
COc1ccc(/C=C(\NC(=O)c2cccs2)C(=O)NN)cc1OC	-	-	-	-	-	-	.
C[C@H]1CCC[C@@H](O)CC(=O)c2c(O)cc(O)cc2CC(=O)O1	.	-	-	.	.	.	.
COCCCN1C(=O)c2[nH]nc(-c3cc(C)cc(C)c3O)c2C1c1ccc(O)c(OC)c1 (stereo unspecified)	-	-	-	.	-	-	.
O=C(Nc1ccc(Cl)cc1)c1cnc(-c2ccccc2)nc1-c1ccccc1	72.6	-	-	.	-	-	36.2
NC(=O)NC[C@@H]1CC[C@@H](Cc2ccc(-c3ccccc3)cc2)O1	-	.	.	.	-	-	.
O=C(C1CCC1)N1CCc2cc(S(=O)(=O)Nc3ccc4c(c3)OCCO4)ccc21	65	-	-	.	-	-	81
CN(C)CCCOc1nn(Cc2ccccc2)c2ccccc12	75.4	-	-	-	-	-	-
CC1CCN(c2ccc(C(=O)O)cc2NS(=O)(=O)c2ccc(Cl)s2)CC1	.	-	-	.	.	.	.
COc1ccc(OCCSCc2nnc(NC(=O)Nc3ccc(Cl)cc3)s2)cc1	94	-	-	-	-	-	71
O=C(Nc1ccccc1)Nc1ccc2nnsc2c1	83	-	-	-	-	-	72
Cc1ccc(C(C)C)c(OCC(=O)Nc2ccc3c(c2)nc(CCN2CCCCC2)n3C)c1	73	-	-	-	-	-	-	MPTP abs DR=6.1;MPTP cs DR=75
CCOC(=O)C1=C(O)/C(=C/c2ccc(-c3ccccc3C(=O)O)o2)SC1=Nc1ccc(C)cc1	-	-	-	.	-	-	.
CCOC(=O)c1cc(NC(=O)Nc2ccc(Br)cc2)c(C)nc1C	74	-	-	-	-	-	70
O=c1[nH]c(CN2CCCCC2)nc2c1C1(CCCCC1)Cc1ccccc1-2	76.9	-	-	-	-	-	-	MPTP abs DR=-;MPTP cs DR=-
Cc1cc(C(=O)CSc2nc3ccccc3[nH]2)c(C)n1CC1CCCO1 (stereo unspecified)	71	-	-	.	-	-	85
CC1CCC(NC(=O)COc2ccc(C(=O)c3ccccc3)cc2)CC1 (stereo unspecified)	70	-	-	-	-	-	65
CCOc1ccccc1NC(=O)CCNC(=O)c1ccc(Cl)cc1	-	-	-	-	-	-	.
Cc1ccc(NC(=S)Nc2ccc3[nH]c(=O)[nH]c3c2)cc1	-	-	-	-	-	-	.
COCCNC[C@@]12CO[C@H](c3ccc(Cl)cc3)N1[C@@H](c1ccc(Cl)cc1)SC2	.	-	-	.	.	.	.
CCCN1CCS(=O)(=O)N(Cc2cn(CC(=O)OCC)nn2)C(C(=O)OC)C1 (stereo unspecified)	.	-	-	.	.	.	.
Cn1c(=O)c2c(SCC(=O)N3CCCc4ccccc43)nc(CC(C)(C)C)nc2n(C)c1=O	62.5	.	.	-	-	-	-
C/C(=N\NS(=O)(=O)c1ccccc1)c1cc(Cl)cc(Cl)c1O	62	-	-	-	-	-	75
SMILES	MPTP block	ADAM17 inh	ADAM10 inh	Lipid droplet	V-ATPase pHluor	aDG glyco act	MPTP counter	others
Cc1cc(C(F)(F)F)c(C#N)c(SCC(=O)Nc2nc3cc(Br)ccc3s2)n1	87	-	-	-	-	-	-	MPTP abs DR=16;MPTP cs DR=3.2
O=C(OCC#CCSc1nnc(-c2cccc3ccccc23)o1)c1ccc(F)c(F)c1	.	-	-	.	.	.	.
O=C(/C=C/c1ccc(Cl)cc1)NC(=S)Nc1ccccc1C(=O)O	-	-	-	-	-	-	.
COC(=O)c1cccc(NC(=O)Nc2ccc(Cl)c(Cl)c2)c1	98.4	-	-	.	-	-	70.1
O=[N+]([O-])c1cc(Br)cc(C=Nc2ccc3c(c2)OCO3)c1O	75	-	-	-	-	-	52
CCCn1c(=O)[nH]c(=O)c2c1nc(-c1ccccc1OC(F)F)n2CCOC	-	-	-	.	-	-	.
O=C1C(=O)N(Cc2ccc(-c3ccc(Cl)nc3)cc2)c2ccc(OC(F)(F)F)cc21	.	-	-	.	.	.	.
Cc1ccc(-n2c(Cc3cccs3)nnc2SCc2ccc([N+](=O)[O-])cc2)cc1	.	-	-	.	.	.	.
CC[C@H](CCCc1ccc(F)cc1)CN(Cc1ccc(OC)cc1)S(=O)(=O)c1ccc(C)cc1	.	-	-	.	.	.	.
NC(CCc1ccccc1)c1csc(NC(=O)NCCc2ccccc2)n1 (stereo unspecified)	-	-	-	.	.	-	.
N=c1c(S(=O)(=O)c2ccccc2)cc2c(=O)n3ccccc3nc2n1CCCN1CCOCC1	-	-	-	-	-	-	.
c1ccc(CC2CCN(c3ncnc4sccc34)CC2)cc1	100	-	-	-	-	-	98
O=C(Nc1cccc(Cl)c1)Nc1nnc(-c2ccncc2)s1	101	-	-	-	-	-	55
CN(C)CCCN1c2ccccc2CCc2ccc(Cl)cc21	80	-	-	-	-	-	-
Cn1cccc1C(=O)N1CCN(S(=O)(=O)c2ccccc2F)CC1	.	-	-	.	.	.	.
O=C1/C(=N\S(=O)(=O)c2cccs2)C([n+]2ccccc2)=C([O-])c2ccccc21	-	-	-	-	-	-	.
CSc1nc(Oc2cccc(C(F)(F)F)c2)cc(C(F)(F)F)n1	55	-	-	.	-	-	-	MPTP abs DR=11;MPTP cs DR=-
COc1ccc(NC(=O)CSc2ncccc2C(=O)OC(C)C)cc1OC	70.8	-	-	-	-	-	60.3
O=C(Nc1ccccc1)Nc1cc(S(=O)(=O)N2CCOCC2)ccc1N1CCCC1	-	-	-	-	-	-	.
Cc1cc(C(C#N)c2ccc(Cl)cc2)c(Cl)cc1NC(=O)c1cc(I)cc(I)c1O (stereo unspecified)	100.2	-	-	.	-	-	-
COC(=O)c1c(C)oc2ccc(N(C(=O)c3ccncc3)S(=O)(=O)c3ccc(C)cc3C)cc12	62	-	-	-	-	-	29
COC(=O)[C@]12C[C@H](CC(=O)N3CCN(C(=O)c4ccco4)CC3)C(=O)N(CCC3=CCCCC3)C1=C[C@H](C1CCCC1)O[C@@H]2C	.	-	-	.	.	.	.
Cc1cc(C)c(S(=O)(=O)NCc2ccncc2)c(C)c1	87	-	-	-	-	6.3	72
CC(C)(C)c1ccc(OCc2ccc(C(=O)NCc3cccnc3)o2)cc1	85.2	-	-	-	-	-	68.1
COC(=O)[C@H]1C[C@@]2(CC=C(C)C)c3ccccc3N(C(=O)OC(C)(C)C)[C@H]2N1C(=O)OC(C)(C)C	.	-	-	.	.	.	.

Bioassay records: PubChem BioAssay, several laboratories
